Positions count from the first letter of the chain named. Converted amounts (≈) assume the structure as drawn. The source made the active and inactive calls. The calls are words filed in the database; no cut-off is given here.
Columns and labels:
[1] = biological target: T1, Androgen receptor (Homo sapiens) (UniProt P10275); assay: Inhibition of AR in human HEK293 cells assessed as decrease in receptor transactivation at 10 uM incubated for 24 hrs by dual luciferase reporter gene assay; assay type: cell-based
T1 sequence (whole entry): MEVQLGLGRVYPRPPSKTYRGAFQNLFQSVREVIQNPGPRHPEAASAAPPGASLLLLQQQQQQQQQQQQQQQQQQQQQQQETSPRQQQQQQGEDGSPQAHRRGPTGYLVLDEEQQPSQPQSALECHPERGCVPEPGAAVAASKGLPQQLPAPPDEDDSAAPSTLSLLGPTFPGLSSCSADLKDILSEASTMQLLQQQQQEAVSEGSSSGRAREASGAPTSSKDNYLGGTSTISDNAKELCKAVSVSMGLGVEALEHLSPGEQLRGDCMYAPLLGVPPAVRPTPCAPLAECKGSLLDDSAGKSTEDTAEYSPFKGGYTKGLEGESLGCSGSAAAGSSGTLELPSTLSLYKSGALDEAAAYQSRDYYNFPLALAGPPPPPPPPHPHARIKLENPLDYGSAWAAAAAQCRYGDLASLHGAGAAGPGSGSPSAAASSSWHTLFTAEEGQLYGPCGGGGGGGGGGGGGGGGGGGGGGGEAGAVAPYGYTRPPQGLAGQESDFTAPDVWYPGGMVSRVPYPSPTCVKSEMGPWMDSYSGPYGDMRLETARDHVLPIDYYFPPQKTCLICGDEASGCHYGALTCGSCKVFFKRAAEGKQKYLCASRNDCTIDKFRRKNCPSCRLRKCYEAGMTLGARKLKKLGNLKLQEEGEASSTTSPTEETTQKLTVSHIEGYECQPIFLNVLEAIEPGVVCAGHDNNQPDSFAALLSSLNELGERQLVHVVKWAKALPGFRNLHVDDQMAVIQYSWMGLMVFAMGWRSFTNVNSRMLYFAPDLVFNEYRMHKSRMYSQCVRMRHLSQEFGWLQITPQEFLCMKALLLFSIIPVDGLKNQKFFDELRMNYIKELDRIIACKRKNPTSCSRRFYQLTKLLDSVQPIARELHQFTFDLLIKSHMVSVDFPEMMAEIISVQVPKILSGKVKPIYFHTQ
Procedure, shortened: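 HEK 293 cells transiently co-transfected with wt-AR expression vector and an androgen-responsive luciferase reporter construct. Cells given 2 nM testosterone plus 10 µM test compound (final concentrations). Read-out by luciferase, mean ± SD, n = 3.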

[2] = biological target: Bromodomain-containing protein 4 (Homo sapiens) (UniProt O60885); assay: Inhibition of BRD4 (unknown origin) by alpha-screen assay
[3] = test system: T2, Androgen receptor (Homo sapiens), P10275 [F877L]; assay: Inhibition of AR F876L mutant (unknown origin) transfected in human PC3 cells assessed as receptor transactivation at 0.1 to 30 uM incubated for 24 hrs by dual luciferase reporter gene assay; assay type: cell-based
T2 sequence (whole entry): T1 sequence (whole entry) with F877L

LNCaP [4] = assay: Antiproliferative activity against human LNCAP expressing AR assessed as reduction in cell viability incubated for 6 days by CCK-8 assay; assay type: functional, cell-based; settings: 144 h
Procedure, shortened: (§1)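 Cell proliferation assay run on LNCaP/AR, VCaP, 22Rv1, PC-3 and L-02 cells, with PC-3 and L-02 serving as AR-independent toxicity controls. IC50 fitted in GraphPad Prism 5 as the mean of at least two experiments, each in duplicate. Deviations under 35%.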

[5] = Solubility of compound in PBS incubated for 24 hrs by HPLC analysis; assay type: physicochemical
Procedure, shortened: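 Solubility determined in PBS at 25 ℃ by the saturation shake-flask method. Quantified against calibration curves.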

LNCaP [6] = assay: Inhibition of AR protein expression in human LNCAP cells at 20 uM incubated for 24 hrs by Western blot analysis; assay type: functional, cell-based
Procedure, shortened: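 LNCaP cells treated with 20 µM compound or DMSO for 24 h. AR-full protein detected by western blot with tubulin as loading control, then quantified by ImageJ grayscale analysis.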

[7] = biological target: T1, Androgen receptor (Homo sapiens); assay: Inhibition of EGFP-tagged AR (unknown origin) transfected in human WPMY1 cells assessed as reduction in R1881-induced nuclear translocation of AR at 20 uM incubated for 24 hrs by Hoechst 33342 staining based fluorescence microscopy; assay type: cell-based
Procedure, shortened: (§2)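 WPMY-1 cells transfected with EGFP-tagged wt-AR or AR-F876L. Treated with vehicle or 20 µM compound, with or without 0.5 nM R1881, for 24 h. Nuclei labelled with Hoechst 33342 and AR localisation imaged by fluorescence.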

L02 = assay: Cytotoxicity against human L02 assessed as reduction in cell viability incubated for 6 days by CCK-8 assay; assay type: cell-based; settings: L02, 144 h; procedure, shortened: as §1
CWR22R = assay: Antiproliferative activity against human 22Rv1 expressing AR assessed as reduction in cell viability incubated for 6 days by CCK-8 assay; assay type: functional, cell-based; settings: 22Rv1, 144 h; procedure, shortened: as §1
[8] = test system: T2, Androgen receptor (Homo sapiens), P10275 [F877L]; assay: Inhibition of EGFP-tagged AR F876L mutant (unknown origin) transfected in human WPMY1 cells assessed as reduction in R1881-induced nuclear translocation of AR F876L at 20 uM incubated for 24 hrs by Hoechst 33342 staining based fluorescence microscopy; assay type: cell-based; procedure, shortened: as §2
PC-3 = assay: Cytotoxicity against human PC3 assessed as reduction in cell viability incubated for 6 days by CCK-8 assay; assay type: cell-based; settings: PC-3, 144 h; procedure, shortened: as §1
VCaP = assay: Antiproliferative activity against human VCaP expressing AR assessed as reduction in cell viability incubated for 6 days by CCK-8 assay; assay type: functional, cell-based; settings: 144 h; procedure, shortened: as §1

inhibition [1] | inhibition [2] | inhibition [3] | IC50 (LNCaP [4]) | solubility at 24 h [5] | inhibition [7] | inhibition [8] | IC50 (VCaP) | Compound | inhibition (LNCaP [6]) | IC50 (L02) | IC50 (CWR22R) | IC50 (PC-3)
Active | inactive | Active | 1.08 µM | < 2.52 µM | Active | Active | 0.73 µM | C[C@@H](Cn1ccc(-c2ccc(C#N)c(Cl)c2)n1)Nc1cccc2ncccc12 | Active | 16.6 µM | 3.92 µM | 7.96 µM
Active | inactive | Active | 0.96 µM | 24.5 µM (≈ 9.27 µg/mL) | Active | Active | 0.64 µM | C[C@@H](Cn1ccc(-c2ccc(C#N)c(Cl)c2)n1)Nc1ncnc2nc[nH]c12 | Active | 27.9 µM | 4.24 µM | 14.1 µM

Reference: ChEMBL document CHEMBL4359895, “Discovery and biological evaluation of darolutamide derivatives as inhibitors and down-regulators of wild-type AR and the mutants” (Eur J Med Chem, 2019)
